A selection: hits, their analogues and other compounds. The true share with any hit is near 1.7%.
Runt-SMMHC FRET = blocks binding of human RUNX1 Runt domain to CBFb-SMMHC; Q01196+Q13951; Cerulean-Runt/Venus-CBFb-SMMHC FRET ratio 530/480, 1 h; inhibition, % at 20 µM; hit rate 0.74% among 220,000;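 active = mean inhibition across duplicate retests at 20 µM reaching about 50%, limit read from the data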;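 also: 0% = DMSO wells and 100% = wells with excess untagged CBFb-SMMHC; inhibitors lower the FRET ratio by blocking Runt binding to CBFb-SMMHC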
Target sequence (Q01196 whole entry, looked up, the tested form may be a part): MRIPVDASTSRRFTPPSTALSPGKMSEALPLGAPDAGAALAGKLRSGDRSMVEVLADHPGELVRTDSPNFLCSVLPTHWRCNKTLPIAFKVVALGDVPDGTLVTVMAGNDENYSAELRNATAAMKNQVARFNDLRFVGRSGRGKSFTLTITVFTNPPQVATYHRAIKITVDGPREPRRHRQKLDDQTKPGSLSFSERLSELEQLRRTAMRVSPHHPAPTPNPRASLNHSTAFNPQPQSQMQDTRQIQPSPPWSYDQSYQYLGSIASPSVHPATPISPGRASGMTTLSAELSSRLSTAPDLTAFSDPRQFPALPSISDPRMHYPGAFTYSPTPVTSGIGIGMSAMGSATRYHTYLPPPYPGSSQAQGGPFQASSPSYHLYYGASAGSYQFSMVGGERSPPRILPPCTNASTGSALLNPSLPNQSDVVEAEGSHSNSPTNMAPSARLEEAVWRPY
Target sequence (Q13951 whole entry, looked up, the tested form may be a part): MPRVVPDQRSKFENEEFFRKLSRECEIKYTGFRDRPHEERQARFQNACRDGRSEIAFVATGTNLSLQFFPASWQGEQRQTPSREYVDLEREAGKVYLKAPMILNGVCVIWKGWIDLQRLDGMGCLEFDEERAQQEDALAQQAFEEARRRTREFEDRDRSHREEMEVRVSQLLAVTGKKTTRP
RanGTP-Impb inh = disruptors of Ran-importin-beta complex formation – biochemical, FRET, CFP-Ran, YFP-importin-beta, homogeneous, primary screen. inhibition, % (no concentration beside the values). hit rate 1.1% among 300,000. cell-free CFP-Ran/YFP-importin-beta FRET ratio. AID 2216;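 active = more than half of the replicate wells show a fall in the fluorescence ratio signal beyond about 16%, limit read from the data, passing the limit was not always enough; inconclusive = exactly half of the replicate wells pass the set limit; inactive = fewer than half of replicates pass the limit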;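 also: 0% = DMSO wells and 100% = Ran loaded with GDP instead of GTP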
Hck Nef HTS = inhibitors of human Hck kinase activated by Nef | Recombinant Hck-YEEI plus Nef, Z-Lyte FRET kinase assay | inhibition, % at 20 µM | hit rate 0.68% among 220,000;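 active = Hck-Nef kinase inhibition above about 50%, limit read from the data; inactive = inhibition below that limit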;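 also: 0% = DMSO with Hck plus Nef and 100% = Hck alone without Nef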
Runt-CBFb FRET = Runt domain-CBFb interaction inhibition; Q01196+Q13951; Cerulean-Runt/Venus-CBFb FRET ratio 530/480, 1 h; inhibition, % at 20 µM; hit rate 0.46% among 220,000; AID 1496;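 active = inhibition over about 50% at 20 µM in the single-dose screen, limit read from the data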;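 also: 0% = DMSO wells and 100% = excess unlabeled CBFb competitor control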
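Measured by: fluorescence energy transfer, 422 nm excitation, 530/480 nm emission; Assay system: Cerulean-Runt domain; Medium: Tris pH 7.5 buffer with BSA; Measure: loss of energy transfer signal; Controls: 5 µM unlabeled CBFb as full-inhibition high control; Incubation: protein complex preformed 1 h, compound exposure 1 h, room temperature, dark.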
RUNX1 CBFb TR = disrupts human RUNX1 Runt domain binding to CBFb. shares compounds with Runt-CBFb FRET. TR-FRET RUNX1 Runt domain-CBFb binding. inhibition, % at 20 µM. hit rate 20% among 480. AID 1502; in the data active = inhibition above about 40%
An asterisk follows results filed as active; ? = inconclusive; / = not tested or not shown.

SMILES | Runt-SMMHC FRET | RanGTP-Impb inh | Hck Nef HTS | Runt-CBFb FRET | RUNX1 CBFb TR
CC(=O)c1ccc(OC(=O)CCc2nc3ccccc3s2)cc1 | 37.2 | -2.5 | 5.6 | 58.7* | 41.8*
Cc1ccc(S(=O)(=O)c2cc3c(=O)n4ccccc4nc3n(CC3CCCO3)c2=N)cc1C (centres undefined) | 106.4* | 154.3* | 3.8 | 97.8* | 29.2
Cc1ccc(/C=C/C(=O)N2CCN(c3ccc(F)cc3)CC2)o1 | 20.5 | 3.0 | 1.3 | 51.0* | 33.4
Cc1cc(=O)oc2c(CN3CCC(C)CC3)c(O)c(Cl)cc12 | 140.2* | / | 117.9* | 77.2* | 41.2*
Cc1ccc(NC(=O)OCCNC(=O)OC(C)C)cc1 | -3.0 | ? | -1.8 | / | /
CC(=O)c1ccc(S(=O)(=O)N2CCN(C(=O)CSc3ccc(F)cc3)CC2)cc1 | / | -3.2 | / | / | /
N#CC1=C(N)C(C#N)(C#N)[C@H](c2ccncc2)[C@H]2CN(C(=O)OCc3ccccc3)CC=C12 | 18.3 | 10.8 | -5.7 | 12.7 | /
COc1ccc(C2c3ccc(O)cc3Oc3ncn4nc(-c5ccccn5)nc4c32)cc1 (centres undefined) | / | ? | 6.4 | 52.8* | -3.7
COc1ccc2c(CCNC(N)=S)c[nH]c2c1 | -1.3 | -18.2 | 7.8 | -1.3 | /
Cc1cc(C)c2c(n1)sc1c(O)cc(=O)[nH]c12 | 35.7 | -0.3 | 3.9 | 51.9* | 21.4
COc1ccccc1NS(=O)(=O)c1cc(NC(=O)c2sccc2C)ccc1N1CCCC1 | 23.0 | 0.4 | 1.0 | 51.3* | -119.9
Clc1ccc(-c2nc3cnccn3c2NC2CCCC2)cc1 | -61.1 | -1.6 | 1.0 | -26.6 | /
O=C(NNc1c2ccccc2nc2ccccc12)c1ccc(O)cc1 | 57.6* | 36.2* | 0.5 | 51.7* | -45.3
c1ccc(-c2ccc(-c3nccc4ccccc34)[nH]2)cc1 | 60.7* | / | 56.9* | 29.6 | /
COc1cccc(C(=O)COc2ccc(NC(=O)c3ccccc3)cc2)c1 | / | 1.3 | / | / | /
CN1CCc2nc(NC(=O)COc3ccc4ccccc4c3)sc2C1 | 51.4 | 7.7 | 7.1 | / | /
Cc1ccc(C(=O)Nc2nnc(CC(=O)N/N=C/c3ccc(O)c(O)c3)s2)cc1 | / | 3.7 | / | / | /
Fc1ccc(-c2ccnc(=S)[nH]2)cc1 | 34.2 | -0.2 | -1.7 | 52.1* | 2.3
CCOc1ncccc1C(=O)OCC(=O)c1ccc(C)c(C)c1 | -0.7 | 0.8 | 20.5 | -0.5 | /
CC(C)N1CCc2c(sc(N)c2C#N)C1 | 141.6* | 68.5* | / | 59.0* | -2.6
Cc1nc2c(c(=O)n1Cc1ccccc1Cl)c1nc3ccccc3nc1n2Cc1ccco1 | 20.5 | / | / | 33.4 | /
CCC1CC2CC(NC(C)=O)C1C2 (centres undefined) | -0.7 | / | 0.4 | / | /
COc1cc(C2C(C#N)=C(N)Oc3cc(O)ccc32)cc2c1OCO2 (centres undefined) | 41.0 | 41.5* | -4.6 | 11.1 | /
CCCCCn1c(S(=O)(=O)O)nc2ccccc21 | 0.5 | 1.5 | 0.1 | -1.8 | /
CCOC(=O)c1cnc(-n2nc(C)cc2C)nc1Nc1ccc(C)cc1 | -4.3 | 0.9 | 1.5 | 2.7 | /
SMILES | Runt-SMMHC FRET | RanGTP-Impb inh | Hck Nef HTS | Runt-CBFb FRET | RUNX1 CBFb TR
Cn1cc(S(=O)(=O)NCc2ccc(Cl)cc2)c(=O)n(C)c1=O | 0.6 | -1.3 | 15.2 | 3.3 | /
NNC(=O)c1cc2c(N3CCC(Cc4ccccc4)CC3)ncnc2s1 | -4.1 | -0.5 | 12.3 | -3.0 | /
O=C(/C(=C(\O)c1ccccc1)c1nc2ccccc2[nH]1)c1ccccc1 | 1.7 | ? | 24.7 | 1.4 | /
Cc1ccc(C(=S)N2CCN(Cc3ccccc3)CC2)cc1 | 38.1 | 1.1 | 13.5 | 51.7* | 42.1*
O=Cc1cn(-c2ccccc2)nc1-c1ccc(F)cc1 | / | 1.7 | / | / | /
CCOC(=O)c1c(N)sc2c1CCN(CCc1ccccc1)C2 | / | 72.4* | / | / | /
Cc1ccc(C)c(S(=O)(=O)N2CCCOC2CNC(=O)C(=O)NCc2ccncc2)c1 (centres undefined) | 0.6 | -2.3 | 27.4 | 0.2 | /
COc1ccccc1N1CCN(S(=O)(=O)c2c(C)[nH]c(C)c2C(=O)N2CCCC2)CC1 | / | 4.1 | / | / | /
O=[N+]([O-])c1ccc2nc(NS(=O)(=O)c3ccc(F)cc3)sc2c1 | / | -0.2 | / | / | /
COc1ccccc1N1CCN(Cc2ccsc2)CC1 | 1.3 | 6.5 | 3.2 | 54.0* | -5.9
Clc1cccc(Nc2c3c(nc4ncnn24)CCC3)c1 | -1.4 | -0.4 | 1.9 | 54.5* | 2.8
O=C(CSc1nnc(NC(=O)c2ccco2)s1)Nc1ccc(F)cc1F | / | -7.1 | / | / | /
CS(=O)(=O)c1sc2nc(-c3cccs3)cc(-c3ccccc3)c2c1N | 85.3* | -2.5 | -0.1 | 54.4* | 17.3
COc1ccc(C2=CC(=O)C=CC2=O)cc1 | 85.8* | 0.1 | 70.3* | 68.5* | 34.8
Cc1cc(C(=O)OC(C(=O)Nc2ccc(C)c(Cl)c2)c2ccccc2)c(C)o1 (centres undefined) | 10.2 | -0.6 | -0.4 | 64.6* | -11.2
O=c1oc2ccccc2cc1-c1nc2ccccc2o1 | 37.2 | / | 8.6 | 14.3 | /
COC(=O)c1cc(=O)nc2sc(-c3ccc(F)cc3)nn12 | 5.1 | 0.2 | -1.3 | 51.5* | 21.5
CCCS(=O)(=O)N1CCCC(C(=O)NCCCN(C)c2ccccc2)C1 (centres undefined) | 2.3 | 1.1 | 2.3 | 56.9* | 7.5
Cc1ccc(NC(=S)N(CCN(C)C)Cc2cccs2)c(C)c1 | 43.4 | -0.7 | 22.3 | 54.1* | 22.8
CC(NC(=O)c1ccco1)c1cccc2ccccc12 (centres undefined) | 8.8 | 0.9 | -0.6 | 0.3 | /
O=C(CCn1c(=S)[nH]c2ccccc2c1=O)NCCc1ccc(Cl)cc1 | 1.5 | -2.8 | 20.6 | 2.7 | /
Cc1ccnc(N2CCC(C(=O)Nc3cccc(C(F)(F)F)c3)CC2)n1 | -5.9 | -0.7 | -3.3 | -1.8 | /
CCOc1ccc2nc(NC(=O)c3cccc(-c4cc5ccccc5oc4=O)c3)sc2c1 | -5.2 | 1.7 | 42.6 | -0.8 | /
COc1ccc(C(CCN2CCN(c3ccccc3)CC2)c2c(OC)cc(OC)c3c(-c4ccccc4)cc(=O)oc23)cc1 (centres undefined) | -2.9 | 4.3 | 9.7 | 55.2* | -2.5
CCOC(=O)N1CC=C2C(C#N)=C(N)C(C#N)(C#N)[C@H](c3cccs3)C2C1 (some centres undefined) | -10.6 | -2.5 | 1.2 | -3.6 | /
CN1/C(=C\C(=O)c2cccnc2)Sc2ccccc21 | 51.2* | 10.2 | 43.6 | 65.7* | 13.8
O=C(COc1cccc(Cl)c1Cl)Nc1ccc2c(c1)CCC2 | -13.3 | 2.6 | 0.1 | 63.1* | -26.9
O=C(NCc1ccccn1)C1CCCCC1 | -3.8 | 3.0 | -1.2 | 1.1 | /
CCCCC(=O)Nc1ccc(NC(=O)c2cnccn2)cn1 | -0.7 | 172.4* | -15.3 | 1.3 | /
